Test results published in ChEMBL document CHEMBL2029285, “Structure-based design of novel class II c-Met inhibitors: 1. Identification of pyrazolone-based derivatives” (J Med Chem, 2012).
Each block holds one compound with its values, some of them ahead of it.

Assays:
[1] = molecular target: T1, Hepatocyte growth factor receptor (Homo sapiens, UniProt P08581); experiment: Inhibition of recombinant c-met-mediated gastrin phosphorylation by HTRF assay
[2] = molecular target: Vascular endothelial growth factor receptor 2 (Homo sapiens, UniProt P35968); experiment: Inhibition of VEGFR2
Mus musculus [3] = experiment: Inhibition of HGF-mediated c-met autophosphorylation in Balb/c mouse liver at 10 mg/kg, po administered 2 hrs before and measured after 5 mins of HGF stimulation by electrochemiluminescent assay; assay type: functional
In short: (§1)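 Balb/c mice were gavaged at 10, 30 or 100 mg/kg. At 2 h postdose, human HGF was injected iv and livers were harvested 5 min later. Phospho-c-Met was quantified by electrochemiluminescent assay and compared with vehicle + HGF. Mean ± SD, n = 3. Terminal plasma concentrations were measured.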

[4] = Volume of distribution at steady-state in Sprague-Dawley rat at 2 mg/kg, iv; assay type: ADME, organism-based; set-up: dose 2 mg/kg, route intravenous; conditions: in vivo, read-out: Vdss
In short: (§2)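 Male Sprague-Dawley rats, 3 animals per study, given 2 mg/kg iv as a solution in DMSO. Clearance, steady-state volume and half-life were derived from plasma pharmacokinetics.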

[5] = Clearance in Sprague-Dawley rat at 2 mg/kg, iv; assay type: ADME, organism-based; set-up: dose 2 mg/kg, route intravenous; conditions: in vivo; in short: as §2
[6] = Oral bioavailability in Sprague-Dawley rat at 5 mg/kg; assay type: ADME, organism-based; conditions: in vivo
In short: (§3)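 Male Sprague-Dawley rats, 3 animals per study, dosed orally at 5 mg/kg as a suspension in 1% Tween 80, 99% OraPlus.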

[7] = AUC in Sprague-Dawley rat at 5 mg/kg, po; assay type: ADME, organism-based; set-up: dose 5 mg/kg, route oral; conditions: plasma; in short: as §3
[8] = Elimination half life in Sprague-Dawley rat at 2 mg/kg, iv; assay type: ADME, organism-based; set-up: dose 2 mg/kg, route intravenous; conditions: in vivo, read-out: beta t1/2 (converted); in short: as §2
Mus musculus [9] = experiment: Inhibition of HGF-mediated c-met autophosphorylation in po dosed Balb/c mouse liver compound administered 2 hrs before and measured after 5 mins of HGF stimulation by electrochemiluminescent assay; assay type: functional; in short: as §1
[10] = molecular target: Insulin-like growth factor 1 receptor (Homo sapiens) (UniProt P08069); experiment: Inhibition of IGF1R
[11] = molecular target: T1, Hepatocyte growth factor receptor; experiment: Inhibition of HGF-mediated c-met autophosphorylation in serum-starved human PC3 cells after 1 hr by electrochemiluminescent immunoassay; assay type: cell-based, PC-3

Ki [1]: 4.8 nM
SMILES: COc1ccc2c(OCc3nnc4ccc(-c5cc(F)c(F)c(F)c5)cn34)ccnc2c1

INH [2]: 6.2 nM
Vd [4]: 0.242 L/kg
clearance [5]: 0.583 mL/min/kg
bioavailability [6]: 94%
AUC [7]: 258 µM·h
half-life [8]: 4.6 h
INH [10]: 65 nM
SMILES: COc1cc2nccc(Oc3ccc(NC(=O)c4c(C)n(C)n(-c5ccccc5)c4=O)cc3F)c2cc1OC
inhibition in vivo at 10 mg/kg (Mus musculus [3]): 85%
ED90 (Mus musculus [9]): < 30 mg/kg
inhibition (Mus musculus [9]): Dose-dependent effect

IC50 [11]: 53 nM
Ki [1]: 1.7 nM
SMILES: COc1cc2nccc(Oc3ccc(NC(=O)N4CCN(c5ccccc5)C4=O)cc3F)c2cc1OC

Ki [2]: 103 nM
SMILES: COc1cc2nccc(Oc3ccc(NC(=S)NC(=O)Cc4ccccc4)cc3F)c2cc1OC

IC50 [11]: > 20000 nM
Ki [1]: > 20000 nM
SMILES: COc1cc2nccc(Oc3ccc(N(C)C(=O)c4c(C)n(C)n(-c5ccccc5)c4=O)cc3F)c2cc1OC
